Source: ChEMBL document CHEMBL1146555, “Bioactive novel polyphenols from the fruit of Manilkara zapota (Sapodilla)” (J Nat Prod, 2003)
pIC50: −log10 of the molar value.

How the values were obtained:
SW480 = assay: Cytotoxicity against human SW480 cells after 72 hrs by MTT assay; format: functional, cell-based; details: SW480, 72 h
Summary of the method: (§1)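 Human colon cancer cells kept in DMEM with 10% FBS, 5% CO2, 37 °C, no antibiotics. About 3.0 × 10^4 cells per well, grown to 40% confluence, then exposed to compounds in DMSO for 72 h. MTT (5 mg/mL stock) added 4 h, formazan solubilized, absorbance at 570 nm. Octuplicate wells, mean and SD; IC50 by linear regression.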

[1] = system: Radical scavenging activity; assay: Antioxidant activity assessed as DPPH radical scavenging activity after 30 mins; format: functional
Summary of the method: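 Test samples in DMSO mixed with 300 µM ethanolic DPPH, incubated 37 °C for 30 min, absorbance read at 515 nm. Final test concentrations typically 1-50 µg/mL. Percent inhibition relative to DMSO-treated control; IC50 = concentration scavenging 50% of DPPH radicals.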

HCT-116 = assay: Cytotoxicity against human HCT116 cells after 72 hrs by MTT assay; format: functional, cell-based; details: HCT-116, 72 h; summary of the method: as §1

SMILES	pIC50 (SW480)	pIC50 [1]	pIC50 (HCT-116)
O=C(/C=C/c1ccc(O)c(O)c1)O[C@@H]1C[C@](O)(C(=O)O)C[C@@H](O)[C@H]1OC(=O)c1cc(O)c(O)c(O)c1	3.87	4.63	3.81
COC(=O)[C@]1(O)C[C@@H](O)[C@@H](OC(=O)c2cc(O)c(O)c(O)c2)[C@H](OC(=O)/C=C/c2ccc(O)c(O)c2)C1	3.80	4.89	3.72
O=C(/C=C/c1ccc(O)c(O)c1)O[C@@H]1C[C@](O)(C(=O)O)C[C@@H](O)[C@H]1O [CHLOROGENIC ACID]	3.45	4.40	3.44
O=C(O[C@@H]1Cc2c(O)cc(O)cc2O[C@@H]1c1cc(O)c(O)c(O)c1)c1cc(O)c(O)c(O)c1 [EPIGALOCATECHIN GALLATE]	3.71		3.79
